Measurements: PubChem BioAssay
Inconclusive results are not listed.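 How the source made its calls, unless noted: active means viability at or below 27.92% in each of two runs, the all-compound median minus 4 SD; inconclusive means no clear call, values can overlap the other calls; inactive means the rest.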

What was measured:
[1] = OD615 S. cerevisiae growth inhibition, permissive medium, pilot counter-assay, permissive growth control for S. cerevisiae lifespan shortening project (AID 705;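 active means growth inhibition above 25% in both replicates, a cutoff set 3 SD above the mean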); details: OD615, 24 h, at 10 µM, stronger effect = higher value
How it was run: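 System: engineered DeaD yeast; Medium: permissive raffinose/galactose medium; Compound dosing: 10 µM single dose, 0.25% DMSO; Incubation: 4 h cell pre-growth, 24 h exposure at 30 °C; Technique: OD at 615 nm; Evaluation: growth inhibition from lowered OD615 after 24 h.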

[2] = Restrictive medium S. cerevisiae growth inhibition, OD615, pilot screen of yeast lifespan reduction project, restrictive growth control (AID 706;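 active means growth inhibition above a set limit, 3 SD over mean compound inhibition, in both replicates, cut at about 43% in these data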;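 further: modified DeaD lifespan yeast strain shifted to restrictive glucose medium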); details: OD615, 48 h, at 10 µM, stronger effect = higher value
How it was run: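 Material: modified S. cerevisiae; buffer or medium: CSMM-D glucose medium; doses: one concentration, 10 µM final, 0.25% DMSO; incubation: 48 h compound exposure at 30 °C; detection: optical density at 615 nm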

[3] = viability gain of MRP-1-high H69AR cells under doxorubicin, pilot screen, MRP-1 activator project, CellTiter-Glo, duplicate (AID 807;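 active means viability increase at or above a cutoff of the median across tested compounds plus 3 SD, cut at about 8.5% in these data, passing the limit was not always enough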;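 further: compound pretreatment 18-22 h then 72 h combined with doxorubicin; 0% = doxorubicin alone and 100% = vehicle without doxorubicin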); details: H69AR viability with doxorubicin, CellTiter-Glo luminescence; at 10 µM; stronger effect = higher value
[4] = growth suppression of beta-catenin knockout HCT116, pilot screen, human colon tumor cells (AID 823;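 active means cell viability at or below a set limit in both duplicate runs, the limit being the all-compound median minus 4 SD, cut at about 23% in these data, passing the limit was not always enough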;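 further: 0% = wells killed by 20 µM Hyamine and 100% = untreated DMSO cell wells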); details: CellTiter-Glo, 60 h, at 10 µM, stronger effect = lower value
[5] = growth suppression of PTEN-deleted HCT116, pilot screen, cell-based, HCT116 clonal line, CellTiter-Glo (AID 824); details: 60 h, at 10 µM, stronger effect = lower value;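 further: 0% = 20 µM Hyamine control and 100% = vehicle cell control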
[6] = inhibitors of the yeast RAM network, pilot screen, dse1pr::URA3 reporter, 5-FOA selection (AID 869;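 active means inhibition over a set limit, the all-compound mean plus 3 SD, in both replicate runs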;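 further: 0% = DMSO wells with no growth and 100% = 10 µM 1-NA-PP1 with full growth; RAM network block rescues cells from 5-FOA so hits raise OD615 growth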); details: S. cerevisiae dse1pr::URA3 5-FOA growth, OD615, 2 d; at 10 µM; stronger effect = higher value; strain carries analog-sensitive mutant Cbk1 kinase
[7] = RAM signaling pathway blockade in yeast – S. cerevisiae, Pdr1DBD-CYC8 efflux-inhibited sensitized strain, primary screen (AID 1298;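 active means RAM network inhibition above 8.4% in each of two replicates, 3 SD over the compound average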;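 further: 0% = DMSO untreated cells without growth and 100% = 10 µM 1-NA-PP1 full growth; higher means more yeast growth rescued from 5-FOA killing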); details: S. cerevisiae cbk1-as DSE1-URA3 strain, 5-FOA growth OD615, 2 d; at 50 µM; stronger effect = higher value

Cc1cc(C(=O)NCc2cccs2)n(-c2ccccc2)n1
inactive: growth inhibition [1] -10.7% | growth inhibition [2] -6.11% | viability increase [3] 0.91% | viability [4] 102% | viability [5] 90.6% | inhibition [6] 1.03% | RAM network inhibition [7] 5.86%

COc1cc(-c2nc(-c3cccc(C)c3)no2)cc(OC)c1OC
inactive: growth inhibition [1] -5.34% | growth inhibition [2] -14.7% | viability increase [3] 0.46% | viability [4] 81.3% | viability [5] 81% | inhibition [6] 2.26% | RAM network inhibition [7] 9.46%

O=C(CSc1nnnn1-c1ccccc1)CSc1nnnn1-c1ccccc1
inactive: growth inhibition [1] -7.66% | growth inhibition [2] 1.63% | viability increase [3] -5.63% | viability [4] 92.6% | viability [5] 90.1% | inhibition [6] 2.98% | RAM network inhibition [7] 7.19%

O=C1CCC(=O)N1c1ccc(CSc2nnnn2C2CCCCC2)cc1
inactive: growth inhibition [1] -0.7% | growth inhibition [2] 4.66% | viability increase [3] 0.3% | viability [4] 103% | viability [5] 97.6% | inhibition [6] -0.145% | RAM network inhibition [7] 1.92%

CCOC(=O)N1CCN(C(=O)CSc2nnc(-c3cccs3)o2)CC1
inactive: growth inhibition [1] 0.955% | growth inhibition [2] 3.94% | viability increase [3] 0.87% | viability [4] 104% | viability [5] 108% | inhibition [6] 0.595% | RAM network inhibition [7] 1.07%

CC1CCCCN1C(=O)c1ccc(S(=O)(=O)N2CCCCC2C)cc1 (stereo unspecified)
inactive: growth inhibition [1] -5.29% | growth inhibition [2] -15.2% | viability increase [3] -2.45% | viability [4] 96.7% | viability [5] 95.6% | inhibition [6] 1.99% | RAM network inhibition [7] 2.28%

CC(CCc1ccco1)NC(=O)c1cc2c(-c3ccccc3F)nn(C)c2s1 (stereo unspecified)
inactive: growth inhibition [1] -0.025% | growth inhibition [2] 5.7% | viability increase [3] 1.04% | viability [4] 83.3% | viability [5] 78.7% | inhibition [6] 1.15% | RAM network inhibition [7] -0.15%

O=C(c1ccc(CS(=O)(=O)c2c(Cl)cccc2Cl)o1)N1CCCC1
inactive: growth inhibition [1] -1.83% | growth inhibition [2] -21% | viability increase [3] -1.96% | viability [4] 103% | viability [5] 93.2% | inhibition [6] 2.21% | RAM network inhibition [7] -0.84%

O=C(c1ccc(CN2CCc3ccccc3C2)cc1)N1CCCCC1
inactive: growth inhibition [1] 4.87% | growth inhibition [2] 3.72% | viability increase [3] -2.43% | viability [4] 94.2% | viability [5] 93.9% | inhibition [6] 3.59% | RAM network inhibition [7] 4.9%

Cc1ccc(S(=O)(=O)N(CC(O)CN2CCCCC2)c2ccccc2)cc1 (stereo unspecified)
inactive: growth inhibition [1] 0.475% | growth inhibition [2] 0.56% | viability increase [3] -2.49% | viability [4] 71.6% | viability [5] 96.6% | inhibition [6] 2.97% | RAM network inhibition [7] 3.38%

CCn1cc(C(=O)N2CCCC2)c(=O)c2cc(S(=O)(=O)N(C)C)ccc21
inactive: growth inhibition [1] -3.43% | growth inhibition [2] 6.6% | viability increase [3] 0.77% | viability [4] 106% | viability [5] 101% | inhibition [6] 0.825% | RAM network inhibition [7] 3.02%

Cc1ccc(NC(=O)Cn2cc3c(n2)CCC(C)C3)cc1 (stereo unspecified)
inactive: growth inhibition [1] -1.07% | growth inhibition [2] 2.22% | viability increase [3] 0.37% | viability [4] 106% | viability [5] 88.6% | inhibition [6] 0.39% | RAM network inhibition [7] 1.64%

O=C1Nc2ccccc2C(O)(C(=O)NC2CC2)N1c1ccc(Cl)c(Cl)c1 (stereo unspecified)
inactive: growth inhibition [1] -1.51% | growth inhibition [2] -1.06% | viability increase [3] -4.14% | viability [4] 92.5% | viability [5] 95% | inhibition [6] 1.22% | RAM network inhibition [7] 3.99%

Cn1c(=O)c2cc(NCc3ccccc3)nnc2n(C)c1=O
inactive: growth inhibition [1] -12.8% | growth inhibition [2] -9.73% | viability increase [3] -2.1% | viability [4] 67.5% | viability [5] 58.8% | inhibition [6] 0.38% | RAM network inhibition [7] -0.94%

O=C(O)CC(CNS(=O)(=O)c1ccccc1)c1ccccc1 (stereo unspecified)
inactive: growth inhibition [1] -1.83% | growth inhibition [2] 1.5% | viability increase [3] 0.76% | viability [4] 100% | viability [5] 98.6% | inhibition [6] 1.54% | RAM network inhibition [7] -0.36%

CCc1ccc(C2CC(c3ccc(C)cc3)n3nc(N)nc3N2)cc1 (stereo unspecified)
inactive: growth inhibition [1] 5.21% | growth inhibition [2] 24.1% | viability increase [3] 0.11% | viability [4] 101% | viability [5] 107% | inhibition [6] 1.35% | RAM network inhibition [7] 8.9%

CCc1cccc(C)c1NC(=O)CN1C(=O)c2ccccc2S1(=O)=O
inactive: growth inhibition [1] -7.37% | growth inhibition [2] 1.46% | viability increase [3] -0.23% | viability [4] 98.3% | viability [5] 93.2% | inhibition [6] 0.955% | RAM network inhibition [7] 4.79%

COC(=O)C1=CNC=C(C(=O)OC)C1c1ccc(C(=O)OC)cc1
inactive: growth inhibition [1] 1.55% | growth inhibition [2] 6.7% | viability increase [3] -3.35% | viability [4] 93.5% | viability [5] 98.3% | inhibition [6] 0.165% | RAM network inhibition [7] 2.17%

O=C(NCc1cccnc1)c1cccc(S(=O)(=O)N2CCOCC2)c1
inactive: growth inhibition [1] -7.59% | growth inhibition [2] 1.51% | viability increase [3] 0.32% | viability [4] 103% | viability [5] 101% | inhibition [6] 1.6% | RAM network inhibition [7] 0.62%

CC(C)CCNC(=O)Cn1c(=O)oc2cc(S(=O)(=O)N3CCc4ccccc43)ccc21
inactive: growth inhibition [1] -6.32% | growth inhibition [2] -5.12% | viability increase [3] -5.87% | viability [4] 71.8% | viability [5] 62.5% | inhibition [6] 1.15% | RAM network inhibition [7] 1.07%

CCOC(=O)Nc1sc(NS(=O)(=O)c2ccccc2)nc1C
inactive: growth inhibition [1] -10.4% | growth inhibition [2] 3.58% | viability increase [3] -0.61% | viability [4] 105% | viability [5] 104% | inhibition [6] 0.295% | RAM network inhibition [7] 2.87%

CCCC(=O)N=c1sc2cccc(F)c2n1C
inactive: growth inhibition [1] -9.43% | growth inhibition [2] -11.1% | viability increase [3] -2.75% | viability [4] 99% | viability [5] 93.2% | inhibition [6] 0.795% | RAM network inhibition [7] 5.05%

COC(=O)CCC(=O)Nc1ccc(Br)cc1
inactive: growth inhibition [1] 8.2% | growth inhibition [2] 0.895% | viability increase [3] -1.52% | viability [4] 101% | viability [5] 95.4% | inhibition [6] 1.16% | RAM network inhibition [7] 6.37%

CCCc1nc(N)c(C#N)c(-c2cccnc2)c1CC
inactive: growth inhibition [1] -6.48% | growth inhibition [2] -4.83% | viability increase [3] -4.91% | viability [4] 90.8% | viability [5] 84.7% | inhibition [6] 0.805% | RAM network inhibition [7] 3.69%

CCOC(=O)N1CCN(C(=O)c2cc3c(=O)n(C)c4ccccc4c3n2C)CC1
inactive: growth inhibition [1] -9.54% | growth inhibition [2] 1.15% | viability increase [3] -2.85% | viability [4] 94.6% | viability [5] 89.9% | inhibition [6] 1.31% | RAM network inhibition [7] 0.42%

COC(=O)CSc1nc(C)cc(Oc2ccccc2)n1
inactive: growth inhibition [1] -8.61% | growth inhibition [2] -5.81% | viability increase [3] -1.76% | viability [4] 104% | viability [5] 95.8% | inhibition [6] 1.48% | RAM network inhibition [7] 4.9%

CC/C(=C\C(=O)c1ccncc1)Nc1ccc(O)cc1
inactive: growth inhibition [1] -4.59% | growth inhibition [2] 8.96% | viability increase [3] -3.41% | viability [4] 92.8% | viability [5] 83.7% | inhibition [6] 1.58% | RAM network inhibition [7] 2.31%

O=C(O)CCCC(=O)Nc1c(F)c(F)c(F)c(F)c1F
inactive: growth inhibition [1] -5.5% | growth inhibition [2] -6.27% | viability increase [3] -1.85% | viability [4] 90.4% | viability [5] 94.4% | inhibition [6] 0.175% | RAM network inhibition [7] -0.87%

CCN1CCN(C(=O)c2cc3c(-c4ccc(Cl)cc4)nn(C)c3s2)CC1
inactive: growth inhibition [1] -4.23% | growth inhibition [2] 16% | viability increase [3] -7.68% | viability [4] 38.5% | viability [5] 52.7% | inhibition [6] 2.21% | RAM network inhibition [7] 1.3%

Nc1c(C(=O)Nc2ccc(Cl)cc2)oc2ccccc12
inactive: growth inhibition [1] -21% | growth inhibition [2] -20.9% | viability increase [3] -4.54% | viability [4] 75.3% | viability [5] 72.9% | inhibition [6] 2.38% | RAM network inhibition [7] 2.51%

Cc1cc2ncn(C3CC(=O)N(Cc4ccc(N5CCCC5=O)cc4)C3=O)c2cc1C (stereo unspecified)
inactive: growth inhibition [1] -7.9% | growth inhibition [2] 13.8% | viability increase [3] -0.37% | viability [4] 97.9% | viability [5] 98.5% | inhibition [6] 0.14% | RAM network inhibition [7] 1.48%

CC(C)c1nnc(NC(=O)c2cccs2)s1
inactive: growth inhibition [1] -15% | growth inhibition [2] -8.46% | viability increase [3] 0.84% | viability [4] 95.5% | viability [5] 86.4% | inhibition [6] 1.23% | RAM network inhibition [7] 6.85%

CCOC(=O)N1CCC(NC(=O)c2cc3c(-c4ccccc4F)nn(C)c3s2)CC1
inactive: growth inhibition [1] -7.38% | growth inhibition [2] -13.5% | viability increase [3] -3.97% | viability [4] 75.6% | viability [5] 84.2% | inhibition [6] 1.74% | RAM network inhibition [7] 0.42%
